Each structure is given as a SMILES string. Where only a bound is given, the exact number is not on record here.

For one test, the system named is Nucleic Acid. In words: Efficiency at pBR322 DNA interstand cross-linking at 100 uM. In kind it is functional. The settings on record: Escherichia coli. The method in brief: (§1)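 5'-end-labelled HindIII-linearised pBR322 (~5000 cpm/sample) incubated with compound 2 h at 37 °C, pH 4, in TEA buffer with 2 mM ascorbic acid reduction. Stopped, ethanol-precipitated, denatured 90 °C 2 min in strand separation buffer, run on 0.8% agarose (Tris-acetate, 40 V, 16 h). Autoradiograph densitometry gives percent double-stranded (cross-linked) DNA per lane. Single representative experiment.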
Regarding `CC1=CC(=O)C(N2CC2)=C(C)C1=O`, the Cross linking was 9%.
On the same count and under the same terms, to `CCCC1=CC(=O)C(N2CC2)=CC1=O` belongs 13.2%; to `CC1=C(C)C(=O)C(N2CC2)=CC1=O`, 4.7%; to `CC1=CC(=O)C(C)=C(C)C1=O`, 0%.
Same read-out and setting: to `CC1=CC(=O)C(N)=CC1=O` belongs 0%; to `CC1=C(C)C(=O)C=CC1=O`, 0%.
The same measure, in the same setting: to `CC1=CC(=O)C=CC1=O` [Cresoquinone] belongs 0%; to `O=C1C=C(N2CCC2)C(=O)C=C1N1CCC1`, 0%.
Regarding `NC1=CC(=O)C(N)=CC1=O`, the Cross linking worked out at 0%.
The same measure, in the same setting: to `O=C1C=C(N2CC2)C(=O)C=C1N1CC1` belongs 100%; to `CC1=C(C)C(=O)C(C)=C(C)C1=O` [DUROQUINONE], 0%; to `CC1=CC(=O)C(N2CCC2)=CC1=O`, 0%.
`CC1=CC(=O)C=C(C)C1=O` showed a Cross linking of 0%.
Consider `CC1=CC(=O)C(N2CC2)=CC1=O`, for which the Cross linking is 81%.
Still for that read-out and setting: to `CCC1=CC(=O)C(N2CC2)=CC1=O` belongs 57.1%.

A further test deals with K562. As to the kind of experiment: In vitro cytotoxicity against Human Chronic Leukemia K562 cells. The class given is functional, cell-based.
Settings: not given
The method in brief:
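600 cells/well exposed to compound for 2 h, growth measured by MTT with absorbance at 540 and 640 nm. Growth inhibition plotted against concentration, triplicate per concentration.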
With `CC1=CC(=O)C(N2CC2)=C(C)C1=O`, the IC50 (commonly the concentration needed to halve the response being measured) came out at 1200 nM.
On the same count and under the same terms, to `CCCC1=CC(=O)C(N2CC2)=CC1=O` belongs 600 nM.
On the same count and under the same terms, to `CC1=C(C)C(=O)C(N2CC2)=CC1=O` belongs 1300 nM; to `CC1=CC(=O)C(C)=C(C)C1=O`, 3600 nM.
On the same count and under the same terms, to `CC1=CC(=O)C(N)=CC1=O` belongs over 15000 nM; to `CC1=C(C)C(=O)C=CC1=O`, 1400 nM.
`CC1=CC(=O)C=CC1=O` [Cresoquinone] returned an IC50 of 2750 nM.
The same measure, in the same setting: to `O=C1C=C(N2CCC2)C(=O)C=C1N1CCC1` belongs over 40000 nM; to `NC1=CC(=O)C(N)=CC1=O`, over 25000 nM; to `O=C1C=C(N2CC2)C(=O)C=C1N1CC1`, 9 nM.
Same read-out and setting: to `CC1=C(C)C(=O)C(C)=C(C)C1=O` [DUROQUINONE] belongs over 50000 nM; to `CC1=CC(=O)C(N2CCC2)=CC1=O`, over 25000 nM; to `CC1=CC(=O)C=C(C)C1=O`, 1250 nM.
Same read-out and setting: to `CC1=CC(=O)C(N2CC2)=CC1=O` belongs 100 nM; to `CCC1=CC(=O)C(N2CC2)=CC1=O`, 600 nM.

The next test relates to Nucleic Acid. As to the kind of experiment: Efficiency at pBR322 DNA interstand cross-linking at 10 uM. The settings on record: Escherichia coli. The class given is functional. Put shortly: as §1
On to `CC1=CC(=O)C(N2CC2)=C(C)C1=O`, for which the Cross linking turned out to be 3%.
As for `CCCC1=CC(=O)C(N2CC2)=CC1=O`, the Cross linking came out at 2.2%.
On the same count and under the same terms, to `CC1=C(C)C(=O)C(N2CC2)=CC1=O` belongs 1.2%; to `CC1=CC(=O)C(C)=C(C)C1=O`, 0%; to `CC1=CC(=O)C(N)=CC1=O`, 0%.
The same measure, in the same setting: to `CC1=C(C)C(=O)C=CC1=O` belongs 0%.
Same read-out and setting: to `CC1=CC(=O)C=CC1=O` [Cresoquinone] belongs 0%.
For `O=C1C=C(N2CCC2)C(=O)C=C1N1CCC1`, the Cross linking was found to be 0%.
In turn, `NC1=CC(=O)C(N)=CC1=O` gave a Cross linking of 0%.
The same measure, in the same setting: to `O=C1C=C(N2CC2)C(=O)C=C1N1CC1` belongs 100%.
On the same count and under the same terms, to `CC1=C(C)C(=O)C(C)=C(C)C1=O` [DUROQUINONE] belongs 0%.
As for `CC1=CC(=O)C(N2CCC2)=CC1=O`, the Cross linking came out at 0%.
In turn, `CC1=CC(=O)C=C(C)C1=O` showed a Cross linking of 0%.
On the same count and under the same terms, to `CC1=CC(=O)C(N2CC2)=CC1=O` belongs 12.2%; to `CCC1=CC(=O)C(N2CC2)=CC1=O`, 6.9%.

These data come from ChEMBL document CHEMBL1129666, “Cross-linking and sequence specific alkylation of DNA BY aziridinylquinones. 1. Quinone methides” (J Med Chem, 1996).
